Assay results pooled from the literature.
Each line is one published result; the experiments were not run side by side.
EIF2AK1: Eukaryotic translation initiation factor 2-alpha kinase 1 (EIF2AK1, Homo sapiens, UniProt Q9BQI3)
RIOK2: Serine/threonine-protein kinase RIO2 (RIOK2, Homo sapiens, UniProt Q9BVS4)
Abl2: Abl2 (Mus musculus, UniProt Q4JIM5)
ESR1: Estrogen receptor (ESR1, Homo sapiens, UniProt P03372)
Si: Sucrase-isomaltase, intestinal (Si, Rattus norvegicus, UniProt P23739)

Structure (SMILES) | target | test | system | setting | quantity | result
O=C(c1ccc(Cl)cc1)N(Cc1ccccc1)C1CCCCC1 | Glucocorticoid receptor (NR3C1, Homo sapiens, UniProt P04150) | cell-free assay |  | 10 µM | inhibition | 28.5%
CC(C)(C)c1nc2c(s1)c1nc(N)ncc1c1ccc(NS(=O)(=O)c3c(F)cccc3F)c(F)c12 | EIF2AK1 | enzyme activity, inhibitor, radiometric |  | 1 µM | remaining activity | 69%
Cc1ccc(C(=O)Nc2ccc(CN3CCN(C)CC3)c(C(F)(F)F)c2)cc1C#Cc1cnc2cccnn12 | RIOK2 | enzyme activity, inhibitor |  | 23.5 nM | remaining activity | 88%
Cn1c2c(c3ccc(Cl)c(Cl)c31)C(C#N)C(C)(C)NC2=O (stereo not shown) | Rhodopsin kinase GRK1 (GRK1, Homo sapiens, UniProt Q15835) | thermal stability, DSF |  | 10 µM | ΔTm | 2.7 °C
Cc1ccc(Nc2nccc(N(C)c3ccc4c(C)n(C)nc4c3)n2)cc1S(N)(=O)=O | Abl2 | enzyme activity, inhibitor |  | 10 µM | inhibition | 76%
CCCOc1ccc(OC)c(F)c1C(=O)c1ccc(C(=O)N[C@@H]2CNC[C@H]2NC(=O)c2ccc3[nH]ncc3c2)cc1 | Abl2 | enzyme activity, inhibitor |  | 10 µM | remaining activity | 87%
O=C(c1ccc(F)cc1)N(Cc1ccccc1)C1CCCCC1 | ESR1 | cell-free assay |  | 10 µM | inhibition | 32%
O=C1OC[C@H]2OC(=O)c3cc(O)c(O)c(O)c3-c3c(O)c(O)c(O)c4c3C(=O)O[C@H]([C@H]3OC(=O)c5c-4c(O)c(O)c(O)c5[C@H]3O)[C@@H]2OC(=O)c2cc(O)c(O)c(O)c2-c2c1cc(O)c(O)c2O | Si | enzyme activity, inhibitor |  | 100 µg/mL | inhibition | 48.3%
C[S+]([O-])c1ccc(-c2nc(-c3ccncc3)c(-c3ccc(F)cc3)[nH]2)cc1 (stereo not shown) | Bromodomain-containing protein 1, bromodomain (BRD1, Homo sapiens, UniProt O95696) | thermal stability, DSF |  | 10 µM | ΔTm | -0.23 °C
CCOCc1nc(O)c(-c2nnc(Cc3ccc(Cl)cn3)o2)c(O)c1-c1c(OC)cccc1OC | Apelin receptor (APLNR, Homo sapiens, UniProt P35414) | binding, radioligand |  |  | kon | 5.17e+06 M⁻¹ s⁻¹
O=c1c(O[C@@H]2O[C@@H](CO)[C@H](O)[C@H]2O)c(-c2ccc(O)c(O)c2)oc2cc(O)cc(O)c12 | Si | enzyme activity, inhibitor |  | 100 µg/mL | inhibition | 52.4%
COc1cc(Cl)c(C(=O)N[C@@H](CN[C@H]2CC[C@@H](N)CC2)Cc2ccc(C#N)cc2)cc1-c1ccc(CN[C@H](C)c2ccc(C)cc2)o1 | EIF2AK1 | enzyme activity, inhibitor |  | 1 µM | remaining activity | 93%
O=c1c(O[C@@H]2O[C@H](CO)[C@@H](O)[C@H](O)[C@H]2O)c(-c2ccc(O)c(O)c2)oc2cc(O)cc(O)c12 | Si | enzyme activity, inhibitor |  | 100 µg/mL | inhibition | 54.6%
CCCc1c(-c2ccc(O)cc2)nn(-c2ccc(O)cc2)c1-c1ccc(O)cc1 | ESR1 | reporter gene, agonist, luciferase | U2OS |  | Emax | 120%
O=C(O)C(=O)Cc1ccccc1 | D-dopachrome decarboxylase (Homo sapiens, UniProt P30046) | enzyme activity, substrate |  |  | Km | 2.4 mM
Nc1ncnc2occ(-c3ccc(NC(=O)Nc4cc(C(F)(F)F)ccc4F)cc3)c12 | RIOK2 | cell-free assay, inhibitor |  | 20 µM | remaining signal | 8.5%
